Calb FLC: C. albicans growth inhibition with fluconazole, primary screen, CaCi-2 strain, Alamar Blue fluorescence; C. albicans CaCi-2 (fluconazole-resistant clinical isolate) + fluconazole, 48 h; growth inhibition, % (concentration not given with the values); 300,000 tested, 0.57% active; AID 1979, 2009;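 active = growth inhibition above about 58% in most replicates, limit read from the data, passing the limit was not always enough; inconclusive = exactly half the replicates above a set limit; inactive = most replicates below a set limit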;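 also: all wells also contain fluconazole at 8 µg/ml as a sub-toxic cotreatment; 0% = median of DMSO wells and 100% = median of geldanamycin control wells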
A1 inh: caspase 3/7 activation in MEF A1-2A-BIM cells, primary screen, A1 inhibitor project, cell-based, luminescence, HTS. Caspase-Glo 3/7 luminescence, 3 h; percent of clofoctol response, vehicle zero. caspase activation, % (no concentration beside the values). 330,000 tested, 0.066% active. AID 2462, 2010;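 active = over half of replicate activation scores above 10%, or exactly half above 10 with the replicate mean above 10; inconclusive = replicate mean below 10 yet half the replicates above 10; inactive = over half of replicates below 10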
T cruzi inh: inhibitors of intracellular T. cruzi growth, primary screen, luminescence, NIH3T3 host cells. inhibition, % (test concentration not listed). 300,000 tested, 1.4% active. T. cruzi beta-gal in NIH3T3, 90 h. AID 1885, 2009;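 active = mean inhibition across valid replicates above about 55%, limit read from the data; inconclusive = mean below that limit but half or more replicates reach it; inactive = mean below it, under half of replicates reach it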;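 also: signal also drops with host cell toxicity which is not excluded here; 0% = plate median of DMSO wells and 100% = zero luminescence signal; higher percent means less beta-gal luminescence so fewer parasites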
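Assay system: NIH/3T3 host cells with β-galactosidase reporter T. cruzi; input: 5,000 host fibroblasts per well; compound: single 50 nL compound addition per well in DMSO; timing: ≥90 h infection period, 3 h prior cell attachment; measured by: GalScreen β-gal luminescence, detergent lysis, 60 min; evaluation: percent inhibition of parasite-derived β-gal signal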
H9c2 TAG inh: inhibitors of triacylglycerol accumulation, primary screen, cell-based, uHTS, fluorescence, H9c2; H9c2 cells, Nile Red lipid (TAG) fluorescence; cells loaded with 200 µM oleic acid; inhibition, % at 12.5 µM; AID 651582, 2012; 230,000 tested, 0.66% active;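 active = pattern-corrected inhibition of lipid staining of at least 50% with the nuclear-stain viability signal not falling by more than 50%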;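 also: 0% = DMSO wells and 100% = triacsin C control wells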
Beta apoptosis: inhibitors of cytokine-induced beta cell apoptosis, primary screen, luminescence; INS-1E cytokine-induced death, ATP luminescence, 48 h; percent of positive-control rescue, neutral wells zero; protection from apoptosis, % (test concentration not listed); 300,000 tested, 0.8% active; AID 435005, 2010;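 active = Every replicate reaches about 75%, or at least half do and their mean reaches it too, limit read from the data; inconclusive = At least half of replicates reach the limit but their mean does not; inactive = Under half of replicates reach the limit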;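 also: 0% = cytokine-treated negative control wells and 100% = positive control rescue; higher means more ATP so stronger rescue from cytokine killing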
CSC inhib: cancer stem cell viability inhibitors, primary screen, luminescence. inhibition, % at 7.5 µM. 300,000 tested, 1.1% active. cancer stem cell-like cells viability; in the data active = inhibition above about 75%; inconclusive = no clear call, values can overlap the other calls; tested in HMLE shEcad cells
* marks the source's active call; other numbers are inactive results; ? = inconclusive; · = no result given. Compounds with a hit are over-represented: about 3.1% of the library has one in this group of screens.

SMILES	Calb FLC	A1 inh	T cruzi inh	H9c2 TAG inh	Beta apoptosis	CSC inhib
CCC(C)(C)c1ccc(OCCCC[n+]2ccc(C)cc2)c(C(C)(C)CC)c1	94.4*	0.3	35.0	·	115.0*	105.7*
CCc1nc2ccc(C(=O)NCCCN3CCCC3=O)cn2c1N(C=O)CC	·	·	·	-10.7	·	·
CCCSc1ncnc2[nH]ncc12	·	·	·	-6.8	·	·
COc1ccc2c(c1)c(CC(=O)Nc1ccccc1OC)c(C)n2C(=O)c1ccc(Cl)cc1	-15.7	0.0	48.2	32.0	4.1	3.9
CCOC(=O)c1ccc(-c2ccc(C3Nc4ccccc4C(=O)N3O)o2)cc1 (stereo unspecified)	90.7*	-0.5	16.4	13.3	6.7	-3.9
COc1ccc([C@H]2CC(=O)C=C(c3ccnc4ccc(Cl)cc34)C2)cc1	·	-1.0	·	-22.9	89.2*	32.8
Cc1ccc(C(=O)NC(=S)Nc2ccc(NC(=O)c3cccc(Cl)c3)cc2)cc1	-0.6	1.2	-32.1	7.6	1.4	2.2
CCC(=O)Nc1nc(C)c(-c2csc(Nc3cccc(O)c3)n2)s1	-1.5	-1.5	-7.8	·	-4.5	76.7*
Cc1ccc(/C=[N+](\[O-])c2ccc(N(C)C)cc2)c2nsnc12	97.5*	·	28.0	48.2	·	·
COc1ccc(C2Nc3ccc4ccccc4c3-c3c2c(=O)oc2ccccc32)cc1 (stereo unspecified)	7.3	8.7*	66.2*	·	14.3	49.1
Fc1ccc2c(c1)c1n[nH]c(=S)nc1n2CCc1ccccc1	-3.2	·	-11.1	·	·	·
c1ccc(CCc2ccncc2)cc1	8.4	-0.6	55.8*	2.7	-6.1	-7.1
CCC(C)[C@H](NC(=O)C1CC(=O)N(c2ccc3c(c2)OCO3)C1)C(=O)NC1CCCCC1 (stereo partly specified)	-1.8	0.0	-10.4	·	-7.8	-7.5
O=Cc1cc2ccccc2nc1SCc1ccc(Cl)cc1	-4.7	1.8	-5.0	-59.4	25.3	87.7*
C=CCN1C=CC(=O)[C@@H](OC(=O)Nc2ccc(Br)cc2)[C@H]1c1ccccc1Br	·	·	·	5.1	·	·
COc1ccc2nc(NC(=O)c3ccc([N+](=O)[O-])o3)sc2c1	-8.5	-7.4	41.1	·	·	75.2*
O=C(NCCOc1ccc(F)cc1)c1ccccc1SCc1ccccc1	?	0.3	22.9	-4.5	6.2	2.8
O=C(O)Cc1ccc(NC(=O)c2ccc(NC(=O)C3CC3)cc2)cc1	9.8	-0.3	-15.1	2.9	5.8	10.4
Cc1ccc(N2C(=O)c3ccccc3NC2C(C)Cc2ccc3c(c2)OCO3)cc1 (stereo unspecified)	-13.5	-0.4	55.2*	·	17.8	54.2
CCc1c(C#N)c(SCCC(=O)Nc2ccc(C)cc2)nc2c1C(=O)CC(C)(C)C2	13.7	0.1	51.4	18.4	-3.7	39.7
COc1cc(C#N)ccc1OCC(=O)Nc1cccc(S(=O)(=O)N2CCCC2)c1	-10.3	1.1	1.2	-1.9	-1.2	-3.7
COc1cccc(N=Nc2ccc3cccnc3c2O)c1	86.3*	-7.8	42.9	·	90.3*	90.0*
O=C(c1ccc2c(c1)OCO2)N1CCC2(CC1)Oc1ccc(F)cc1C(=O)C21CC(c2ccccc2)=NO1 (stereo unspecified)	77.2*	0.2	2.9	-2.4	-7.0	5.0
CC(NC(=O)CN(C)CC(=O)Nc1cccc(F)c1)c1ccccc1 (stereo unspecified)	·	2.0	·	-13.4	-1.0	·
O=C(Nc1cccc2c1CCCC2)c1ccccc1Br	49.5	0.2	1.1	·	·	9.5
SMILES	Calb FLC	A1 inh	T cruzi inh	H9c2 TAG inh	Beta apoptosis	CSC inhib
CN(C)CCCn1c(SCC(=O)N2c3ccccc3Sc3ccccc32)nc2ccccc2c1=O	-1.0	0.6	58.0*	·	-0.5	30.1
CCOC(=O)c1ccc(NC2=CC(=O)C(=O)c3ccccc32)cc1	3.5	-1.0	47.2	80.1*	39.6	-6.9
Cc1ccc2c(c1)c1n[nH]c(=S)nc1n2CCc1ccccc1	1.1	-0.1	68.6*	·	8.8	-9.9
Cc1cc(Cn2ccnc2)c(C)cc1Cn1ccnc1	18.4	-0.3	59.1*	·	-6.3	-12.1
N#CCS(=O)(=O)c1ccccc1	-4.6	2.1	-18.4	12.5	1.6	-14.4
CCCOc1ccc(C(=O)NNC(=S)NC(=O)c2ccco2)cc1	78.3*	0.6	?	2.5	20.0	34.1
CC(C(=O)NCc1ccccc1Cl)n1cc([N+](=O)[O-])cn1 (stereo unspecified)	-15.1	-0.8	-5.6	3.8	-4.6	-17.6
CC(C)(C)c1ccc(C2CC2C(=O)N/N=C\c2ccc[nH]2)cc1 (stereo unspecified)	21.2	0.0	60.4*	15.7	108.5*	0.4
COc1ccc(OC)c(-c2csc(NC(=O)c3ccc(F)cc3)n2)c1	-0.4	-1.7	-3.0	0.0	10.6	85.7*
O=C1/C(=C\c2ccc(Cl)c(Cl)c2)CN(C(=O)CCN2CCOCC2)C/C1=C/c1ccc(Cl)c(Cl)c1	·	·	·	62.7*	·	·
c1ccc2c(NCCCN3CCOCC3)c3ccccc3nc2c1	·	0.0	·	·	103.8*	51.2
CCCOC(=O)c1ccc(Oc2cn[nH]c2-c2ccc(OC)cc2O)cc1	20.5	0.5	-21.6	·	0.6	103.7*
O=C(c1ccco1)N1CCN(C(=S)Nc2ccccc2C(F)(F)F)CC1	2.6	0.2	-7.6	-8.8	-5.3	-13.4
CN(C(=O)CCN1C(=O)S/C(=C\c2ccccc2)C1=O)C1CCS(=O)(=O)C1 (stereo unspecified)	5.2	0.7	-28.6	·	-5.1	-16.4
O=C(COC(=O)CNC(=O)c1ccccc1F)NC12CC3CC(CC(C3)C1)C2	·	0.2	·	-2.7	-6.0	3.2
CCOC(=O)c1sc(NC(=O)Nc2ccccc2Cl)cc1C	43.6	-6.7	64.6*	·	42.0	93.7*
CCn1c(=O)n(CCc2ccccc2)c(=O)c2c3c(sc21)CCCC3	?	-0.2	32.5	·	8.3	39.9
COc1cnc(-c2ccccn2)nc1Sc1ccc(Cl)cc1	-3.4	0.3	19.4	·	12.4	-2.1
CC(=O)c1c(C)[nH]c(C(=O)COc2cc(C)ccc2C(C)C)c1C	1.5	-0.3	31.9	-40.8	102.8*	17.0
O=C(Nc1ccccc1)c1sccc1Oc1ccc([N+](=O)[O-])cc1F	18.8	0.7	63.2*	-1.5	-7.4	·
COC(=O)c1sccc1S(=O)(=O)N1CCCC(N(C)CCc2ccccn2)C1 (stereo unspecified)	1.8	-1.0	11.2	-2.8	18.8	11.2
